Measured values from ChEMBL document CHEMBL5058577, “EUbOPEN Chemogenomics Library 2 (Multiplex)” (2022).

Test system: Fibroblast
Assay: Multiplex assay against human fibroblast
Format: toxicity, cell-based
In short: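 Live cells were stained at seeding with Hoechst33342, BioTracker Green Microtubule Cytoskeleton Dye, MitoTracker Red and Annexin V Alexa Fluor 680, then imaged on a CQ1 microscope at 37°C and 5% CO2 after compound addition. CellPathfinder machine-learning gating split cells into Hoechst high-intensity objects or normal cells. Normal cells were split into healthy, pyknosed or fragmented nuclei, and pyknosed cells into mitotic or apoptotic. Tubulin, mitochondrial-mass and membrane-permeability phenotypes are per cents of healthy-nucleus cells.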

[1] = 12 h, 1 µM, compound concentration 1 uM, replicate 1
[2] = 12 h, 1 µM, compound concentration 1 uM, replicate 2
[3] = 12 h, 10 µM, compound concentration 10 uM, replicate 1
[4] = 12 h, 10 µM, compound concentration 10 uM, replicate 2
[5] = 24 h, 1 µM, compound concentration 1 uM, replicate 1
[6] = 24 h, 1 µM, compound concentration 1 uM, replicate 2
[7] = 24 h, 10 µM, compound concentration 10 uM, replicate 1
[8] = 24 h, 10 µM, compound concentration 10 uM, replicate 2
[9] = 48 h, 1 µM, compound concentration 1 uM, replicate 1
[10] = 48 h, 1 µM, compound concentration 1 uM, replicate 2
[11] = 48 h, 10 µM, compound concentration 10 uM, replicate 1
[12] = 48 h, 10 µM, compound concentration 10 uM, replicate 2

CCCCC[C@H](O)/C=C/[C@H]1[C@H](O)CC(=O)[C@@H]1CCCCCCC(=O)O [ALPROSTADIL]
Population Apoptotic (%) [1]: 61% | Population Fragmented Nuclei (%) [1]: 16% | Population Healthy Nuclei (%) [1]: 71% | Population Hoechst High Intensity Objects (%) [1]: 0% | Population Membrane Permeable-Phenotype (%) [1]: 0% | Population Mitochondria Different-Phenotype (%) [1]: 1% | Population Mitotic Cells (%) [1]: 38% | Population Normal (%) [1]: 99% | Population Pyknosed Nuclei (%) [1]: 12% | Population Tubulin-Different-Phenotype (%) [1]: 12% | Total Cell Count [1]: 150 | Population Apoptotic (%) [2]: 43% | Population Fragmented Nuclei (%) [2]: 23% | Population Healthy Nuclei (%) [2]: 57% | Population Hoechst High Intensity Objects (%) [2]: 4% | Population Membrane Permeable-Phenotype (%) [2]: 10% | Population Mitochondria Different-Phenotype (%) [2]: 2% | Population Mitotic Cells (%) [2]: 56% | Population Normal (%) [2]: 95% | Population Pyknosed Nuclei (%) [2]: 18% | Population Tubulin-Different-Phenotype (%) [2]: 38% | Total Cell Count [2]: 169 | Population Apoptotic (%) [3]: 36% | Population Fragmented Nuclei (%) [3]: 7% | Population Healthy Nuclei (%) [3]: 75% | Population Hoechst High Intensity Objects (%) [3]: 5% | Population Membrane Permeable-Phenotype (%) [3]: 2% | Population Mitochondria Different-Phenotype (%) [3]: 4% | Population Mitotic Cells (%) [3]: 63% | Population Normal (%) [3]: 94% | Population Pyknosed Nuclei (%) [3]: 17% | Population Tubulin-Different-Phenotype (%) [3]: 26% | Total Cell Count [3]: 136 | Population Apoptotic (%) [4]: 34% | Population Fragmented Nuclei (%) [4]: 25% | Population Healthy Nuclei (%) [4]: 43% | Population Hoechst High Intensity Objects (%) [4]: 16% | Population Membrane Permeable-Phenotype (%) [4]: 11% | Population Mitochondria Different-Phenotype (%) [4]: 1% | Population Mitotic Cells (%) [4]: 65% | Population Normal (%) [4]: 83% | Population Pyknosed Nuclei (%) [4]: 31% | Population Tubulin-Different-Phenotype (%) [4]: 45% | Total Cell Count [4]: 146 | Population Apoptotic (%) [5]: 25% | Population Fragmented Nuclei (%) [5]: 15% | Population Healthy Nuclei (%) [5]: 73% | Population Hoechst High Intensity Objects (%) [5]: 0% | Population Membrane Permeable-Phenotype (%) [5]: 0% | Population Mitochondria Different-Phenotype (%) [5]: 1% | Population Mitotic Cells (%) [5]: 75% | Population Normal (%) [5]: 99% | Population Pyknosed Nuclei (%) [5]: 10% | Population Tubulin-Different-Phenotype (%) [5]: 15% | Total Cell Count [5]: 147 | Population Apoptotic (%) [6]: 43% | Population Fragmented Nuclei (%) [6]: 22% | Population Healthy Nuclei (%) [6]: 53% | Population Hoechst High Intensity Objects (%) [6]: 2% | Population Membrane Permeable-Phenotype (%) [6]: 8% | Population Mitochondria Different-Phenotype (%) [6]: 8% | Population Mitotic Cells (%) [6]: 56% | Population Normal (%) [6]: 97% | Population Pyknosed Nuclei (%) [6]: 24% | Population Tubulin-Different-Phenotype (%) [6]: 40% | Total Cell Count [6]: 165 | Population Apoptotic (%) [7]: 63% | Population Fragmented Nuclei (%) [7]: 14% | Population Healthy Nuclei (%) [7]: 69% | Population Hoechst High Intensity Objects (%) [7]: 2% | Population Membrane Permeable-Phenotype (%) [7]: 0% | Population Mitochondria Different-Phenotype (%) [7]: 2% | Population Mitotic Cells (%) [7]: 36% | Population Normal (%) [7]: 97% | Population Pyknosed Nuclei (%) [7]: 15% | Population Tubulin-Different-Phenotype (%) [7]: 19% | Total Cell Count [7]: 147 | Population Apoptotic (%) [8]: 30% | Population Fragmented Nuclei (%) [8]: 27% | Population Healthy Nuclei (%) [8]: 45% | Population Hoechst High Intensity Objects (%) [8]: 13% | Population Membrane Permeable-Phenotype (%) [8]: 16% | Population Mitochondria Different-Phenotype (%) [8]: 3% | Population Mitotic Cells (%) [8]: 69% | Population Normal (%) [8]: 86% | Population Pyknosed Nuclei (%) [8]: 26% | Population Tubulin-Different-Phenotype (%) [8]: 59% | Total Cell Count [8]: 157 | Population Apoptotic (%) [9]: 32% | Population Fragmented Nuclei (%) [9]: 18% | Population Healthy Nuclei (%) [9]: 62% | Population Hoechst High Intensity Objects (%) [9]: 1% | Population Membrane Permeable-Phenotype (%) [9]: 1% | Population Mitochondria Different-Phenotype (%) [9]: 4% | Population Mitotic Cells (%) [9]: 67% | Population Normal (%) [9]: 98% | Population Pyknosed Nuclei (%) [9]: 18% | Population Tubulin-Different-Phenotype (%) [9]: 30% | Total Cell Count [9]: 152 | Population Apoptotic (%) [10]: 55% | Population Fragmented Nuclei (%) [10]: 26% | Population Healthy Nuclei (%) [10]: 51% | Population Hoechst High Intensity Objects (%) [10]: 3% | Population Membrane Permeable-Phenotype (%) [10]: 6% | Population Mitochondria Different-Phenotype (%) [10]: 8% | Population Mitotic Cells (%) [10]: 44% | Population Normal (%) [10]: 96% | Population Pyknosed Nuclei (%) [10]: 21% | Population Tubulin-Different-Phenotype (%) [10]: 44% | Total Cell Count [10]: 162 | Population Apoptotic (%) [11]: 62% | Population Fragmented Nuclei (%) [11]: 11% | Population Healthy Nuclei (%) [11]: 62% | Population Hoechst High Intensity Objects (%) [11]: 2% | Population Membrane Permeable-Phenotype (%) [11]: 1% | Population Mitochondria Different-Phenotype (%) [11]: 7% | Population Mitotic Cells (%) [11]: 37% | Population Normal (%) [11]: 97% | Population Pyknosed Nuclei (%) [11]: 26% | Population Tubulin-Different-Phenotype (%) [11]: 34% | Total Cell Count [11]: 144 | Population Apoptotic (%) [12]: 48% | Population Fragmented Nuclei (%) [12]: 33% | Population Healthy Nuclei (%) [12]: 44% | Population Hoechst High Intensity Objects (%) [12]: 16% | Population Membrane Permeable-Phenotype (%) [12]: 13% | Population Mitotic Cells (%) [12]: 51% | Population Normal (%) [12]: 83% | Population Pyknosed Nuclei (%) [12]: 22% | Population Tubulin-Different-Phenotype (%) [12]: 60%
